Measurements pooled from the literature.
Each line is one published result; the experiments were not run side by side.
Target: Cyclin-dependent kinase 14 (CDK14, Homo sapiens, UniProt O94921)

O=C(c1ccc(Nc2ncc(Cl)c(-c3cc4ccccc4s3)n2)cc1)N1CCC(N2CCCC2)CC1
remaining binding (binding, competition with immobilised ligand; 1 µM): 78%

O=C(NCC1CCOCC1)c1n[nH]cc1NC(=O)c1c(F)cccc1F
remaining binding (binding, competition with immobilised ligand; 1 µM): 79%

Cc1cc(C)c(-n2ccn3nc(-c4cccnc4)cc23)cc1NC(=O)c1cc(C#N)cc(S(F)(F)(F)(F)F)c1
remaining binding (cell-free assay, competition with immobilised ligand; 0.1 µM): 100%

CN(C)c1nccc(-c2cnn3ncccc23)n1
remaining binding (binding; 1 µM): 89%

O=C(Nc1cnc(Oc2ccc(F)cc2)nc1)N1CCc2ncccc2[C@@H]1c1ccc(F)cc1
remaining binding (cell-free assay, competition with immobilised ligand; 1 µM): 100%

Cc1cnc(Nc2ccc(C(=O)N3CCC(N4CCCC4)CC3)cc2)nc1-c1cc2ccccc2s1
remaining binding (binding, competition with immobilised ligand; 1 µM): 100%

O=C(N1CCS(=O)(=O)CC1)N1C[C@H](c2ccc(OC(F)(F)F)cc2)C[C@H](c2nc(C3CC3)no2)C1
remaining binding (cell-free assay, competition with immobilised ligand; 1 µM): 100%

COc1cnc(Nc2cccc(S(N)(=O)=O)c2)nc1N1CCN(c2ccccc2)CC1
remaining binding (binding, competition with immobilised ligand; 1 µM): 94%

F[C@@H]1CCN(c2nccc(-c3cnn4ncccc34)n2)C1
remaining binding (binding; 1 µM): 100%

CCN1CCN(Cc2ccc(C(=O)Nc3ccc(C)c(Oc4ccc5c(c4)CC(=O)N5)c3)cc2C(F)(F)F)CC1
remaining binding (binding, competition with immobilised ligand; 1 µM): 100%

CN(C)c1nccc(-c2cnc3ncccn23)n1
remaining binding (binding; 1 µM): 100%

Nc1ncc2c(n1)-c1c([nH]c3ccc(C#CC4CC4)cc13)CCCC2
remaining binding (binding, competition with immobilised ligand; 1 µM): 88%

COc1cnc(Nc2cccc(S(N)(=O)=O)c2)nc1N1CCN(c2ccccc2)C(=O)C1
remaining binding (binding, competition with immobilised ligand; 1 µM): 100%

CS(=O)(=O)c1cc(C2(NC(=O)c3cncc4c3cnn4-c3ccc(F)cc3)CC2)ccn1
remaining binding (cell-free assay, competition with immobilised ligand; 1 µM): 100%

COc1ccnn2ncc(-c3ccnc(N(C)C)n3)c12
remaining binding (binding; 1 µM): 100%

Cc1cc(NC(=O)c2cccc(S(F)(F)(F)(F)F)c2)cc(-n2ccn3nc(-c4cccnc4)cc23)c1
remaining binding (cell-free assay, competition with immobilised ligand; 1 µM): 93.8%

N[C@H]1CCN(c2nccc(-c3cnn4ncccc34)n2)C1
remaining binding (binding; 1 µM): 100%

CC(=O)N1CCC(c2ccc(C(=O)NC3=NCCN3)cc2C(F)(F)F)CC1
remaining binding (cell-free assay, competition with immobilised ligand; 1 µM): 100%

CN(c1nccc(-c2cnn3ncccc23)n1)C1CC1
remaining binding (binding; 1 µM): 100%
